The source made the active and inactive calls. The rule behind the calls is not given here.
How the values were obtained:
SF-268 = assay: Growth inhibition of human SF268 cells at 10 uM after 48 hrs by SRB assay relative to control; format: functional; details: SF-268, 48 h, read-out: GI
Outline: (§1)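 Screened at the National Cancer Institute by the standard NCI protocol using the sulforhodamine B assay, which measures cellular protein. Single dose of 10 µM. Result is percent growth inhibition; values above 100% mean cell number fell below the initial population. Values are the average of duplicates.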

NCI-H522 = assay: Growth inhibition of human NCI-H522 cells at 10 uM after 48 hrs by SRB assay relative to control; format: functional; details: NCI-H522, 48 h, read-out: GI; outline: as §1
SNB-19 = assay: Growth inhibition of human SNB19 cells at 10 uM after 48 hrs by SRB assay relative to control; format: functional; details: SNB-19, 48 h, read-out: GI
Outline: (§2)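 NCI screen against its human cancer cell line panel by the standard NCI protocol, SRB protein stain. Single dose of 10 μM. Percent growth inhibition versus control; values above 100% mean the cell population fell below the starting number. Each value is the mean of duplicates.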

HOP-62 = assay: Growth inhibition of human HOP62 cells at 10 uM after 48 hrs by SRB assay relative to control; format: functional; details: HOP-62, 48 h, read-out: GI; outline: as §1
UACC-62 = assay: Growth inhibition of human UACC62 cells at 10 uM after 48 hrs by SRB assay relative to control; format: functional; details: UACC-62, 48 h, read-out: GI; outline: as §2
ACHN = assay: Growth inhibition of human ACHN cells at 10 uM after 48 hrs by SRB assay relative to control; format: functional; details: read-out: GI; outline: as §1
L132 = assay: Cytotoxicity against human L-132 cells after 48 hrs by MTT assay; format: cell-based; details: L132, 48 h
Outline: (§3)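 Normal human lung epithelial L132 and ovarian epithelial IOSE-80PC cells were tested by MTT viability assay, and IC50 was determined.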

OVCAR-4 = assay: Growth inhibition of human OVCAR4 cells at 10 uM after 48 hrs by SRB assay relative to control; format: functional; details: OVCAR-4, 48 h, read-out: GI; outline: as §1
KM12 = assay: Growth inhibition of human KM12 cells at 10 uM after 48 hrs by SRB assay relative to control; format: functional; details: KM12, 48 h, read-out: GI; outline: as §1
PC-3 = assay: Growth inhibition of human PC3 cells at 10 uM after 48 hrs by SRB assay relative to control; format: functional; details: PC-3, 48 h, read-out: GI; outline: as §1
NCI-H460 = assay: Growth inhibition of human NCI-H460 cells at 10 uM after 48 hrs by SRB assay relative to control; format: functional; details: NCI-H460, 48 h, read-out: GI; outline: as §1
MOLT-4 = assay: Growth inhibition of human MOLT4 cells at 10 uM after 48 hrs by SRB assay relative to control; format: functional; details: MOLT-4, 48 h, read-out: GI; outline: as §1
SW-620 = assay: Growth inhibition of human SW620 cells at 10 uM after 48 hrs by SRB assay relative to control; format: functional; details: SW-620, 48 h, read-out: GI; outline: as §2
OVCAR-3 = assay: Growth inhibition of human OVCAR3 cells at 10 uM after 48 hrs by SRB assay relative to control; format: functional; details: OVCAR-3, 48 h, read-out: GI; outline: as §1
OVCAR-5 = assay: Growth inhibition of human OVCAR5 cells at 10 uM after 48 hrs by SRB assay relative to control; format: functional; details: OVCAR-5, 48 h, read-out: GI; outline: as §1
BT-549 = assay: Growth inhibition of human BT549 cells at 10 uM after 48 hrs by SRB assay relative to control; format: functional; details: BT-549, 48 h, read-out: GI; outline: as §1
UO-31 = assay: Growth inhibition of human UO31 cells at 10 uM after 48 hrs by SRB assay relative to control; format: functional; details: UO-31, 48 h, read-out: GI; outline: as §2
[1] = Cytotoxicity against human IOSE-80PC cells after 48 hrs by MTT assay; format: cell-based; outline: as §3
MDA-MB-435 = assay: Growth inhibition of human MDA-MB-435 cells at 10 uM after 48 hrs by SRB assay relative to control; format: functional; details: MDA-MB-435, 48 h, read-out: GI; outline: as §1
HT-29 = assay: Growth inhibition of human HT-29 cells at 10 uM after 48 hrs by SRB assay relative to control; format: functional; details: HT-29, 48 h, read-out: GI; outline: as §1
CAKI-1 = assay: Growth inhibition of human Caki1 cells at 10 uM after 48 hrs by SRB assay relative to control; format: functional; details: CAKI-1, 48 h, read-out: GI; outline: as §1
OVCAR-8 = assay: Growth inhibition of human OVCAR8 cells at 10 uM after 48 hrs by SRB assay relative to control; format: functional; details: OVCAR-8, 48 h, read-out: GI; outline: as §1
HeLa [2] = assay: Induction of apoptosis in human HeLa cells assessed as live cells after 24 hrs by Annexin V-FITC/propidium iodide staining based flow cytometry (reference value: 92.9%); format: functional
Outline: (§4)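 HeLa human cervical cancer cells treated with increasing concentrations or for increasing incubation times. Cells stained with annexin V-FITC and propidium iodide and analysed by FACS. Gating: early apoptotic = annexin+/PI−, late apoptotic = annexin+/PI+.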

HeLa [3] = assay: Induction of apoptosis in human HeLa cells assessed as live cells at 10 uM by Annexin V-FITC/propidium iodide staining based flow cytometry (reference value: 85.2%); format: functional; outline: as §4
HeLa [4] = assay: Induction of apoptosis in human HeLa cells assessed as necrotic cells after 24 hrs by Annexin V-FITC/propidium iodide staining based flow cytometry (reference value: 0.9%); format: functional; outline: as §4
HeLa [5] = assay: Induction of apoptosis in human HeLa cells assessed as early apoptotic cells after 48 hrs by Annexin V-FITC/propidium iodide staining based flow cytometry (reference value: 2.6%); format: functional; outline: as §4
HeLa [6] = assay: Induction of apoptosis in human HeLa cells assessed as early apoptotic cells at 2.5 uM by Annexin V-FITC/propidium iodide staining based flow cytometry (reference value: 5.7%); format: functional; outline: as §4
HeLa [7] = assay: Induction of apoptosis in human HeLa cells assessed as early apoptotic cells at 10 uM by Annexin V-FITC/propidium iodide staining based flow cytometry (reference value: 5.7%); format: functional; outline: as §4
HeLa [8] = assay: Induction of apoptosis in human HeLa cells assessed as late apoptotic cells after 48 hrs by Annexin V-FITC/propidium iodide staining based flow cytometry (reference value: 3.6%); format: functional; outline: as §4
HeLa [9] = assay: Cell cycle arrest in human HeLa cells assessed as accumulation at sub-G1 phase up to 10 uM by propidium iodide staining based flow cytometry (reference value: 6.24%); format: functional
HeLa [10] = assay: Induction of apoptosis in human HeLa cells assessed as early apoptotic cells after 24 hrs by Annexin V-FITC/propidium iodide staining based flow cytometry (reference value: 2.6%); format: functional; outline: as §4
HeLa [11] = assay: Antiproliferative activity against human HeLa cells after 48 hrs by MTT assay; format: functional, cell-based
Outline: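 HeLa cervical cancer cells, growth inhibition measured by MTT viability assay, and IC50 determined.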

HeLa [12] = assay: Induction of apoptosis in human HeLa cells assessed as live cells at 2.5 uM by Annexin V-FITC/propidium iodide staining based flow cytometry (reference value: 85.2%); format: functional; outline: as §4
HeLa [13] = assay: Induction of apoptosis in human HeLa cells assessed as late apoptotic cells after 12 hrs by Annexin V-FITC/propidium iodide staining based flow cytometry (reference value: 3.6%); format: functional; outline: as §4

Row | Structure (SMILES) | inhibition of growth at 10 µM (SF-268) [%] | inhibition of growth at 10 µM (NCI-H522) [%] | inhibition of growth at 10 µM (SNB-19) [%] | inhibition of growth at 10 µM (HOP-62) [%] | inhibition of growth at 10 µM (UACC-62) [%] | inhibition of growth at 10 µM (ACHN) [%] | IC50 (L132) [µM] | inhibition of growth at 10 µM (OVCAR-4) [%] | inhibition of growth at 10 µM (KM12) [%] | inhibition of growth at 10 µM (PC-3) [%] | inhibition of growth at 10 µM (NCI-H460) [%] | inhibition of growth at 10 µM (MOLT-4) [%] | inhibition of growth at 10 µM (SW-620) [%] | inhibition of growth at 10 µM (OVCAR-3) [%] | inhibition of growth at 10 µM (OVCAR-5) [%] | inhibition of growth at 10 µM (BT-549) [%] | inhibition of growth at 10 µM (UO-31) [%] | IC50 [1] [µM] | inhibition of growth at 10 µM (MDA-MB-435) [%] | inhibition of growth at 10 µM (HT-29) [%] | other results
1 | COc1cc(NC(=O)c2cccc(-c3cc(=O)c4c(O)c(OC)c(OC)cc4o3)c2)cc(OC)c1OC | 38.1 | 58.8 | 50 | 88.3 | 50.6 | 83.7 | > 100 | 41.4 | 46.1 | 50.2 | 46.2 | 27.2 | 26.7 | 76.2 | 22.6 | 93 | 65.7 | > 100 | 34.6 | 37.2 | inhibition of growth at 10 µM (CAKI-1): 37.5%; inhibition of growth at 10 µM (OVCAR-8): 76.9%
2 | COc1cc(NC(=O)c2cccc(-c3cc(=O)c4c(OC)c(OC)c(OC)cc4o3)c2)cc(OC)c1OC | 32.9 | 65.3 | 43.7 | 62.5 | 49.5 | 43.3 | > 100 | 25.1 | 54.2 | 47.6 | 70 | 89.6 | 33 | 59.2 | 14 | 73 | 79.1 | 67.6 | 93.6 | 69 | Activity (HeLa [2]): 80.3%; Activity (HeLa [3]): 43.7%; Activity (HeLa [4]): 1.8%; Activity (HeLa [5]): 24%; Activity (HeLa [6]): 11.8%; Activity (HeLa [7]): 22.6%; Activity (HeLa [8]): 39.1%; Activity (HeLa [9]): 19.14%; Activity (HeLa [10]): 13.4%; Activity (HeLa [11]): Active; Activity (HeLa [12]): 79%; Activity (HeLa [13]): 5.5%; inhibition of growth at 10 µM (CAKI-1): 59.4%; inhibition of growth at 10 µM (OVCAR-8): 69.1%
3 | COc1cc2oc(-c3cccc(NC(=O)c4ccc5c(c4)OCO5)c3)cc(=O)c2c(OC)c1OC | 51.9 | 63.3 | 54.4 | 45.6 | 50 | 52.2 | 55 | 41.9 | 48.7 | 112 | 72.8 | 97.1 | 36 | 47 | 6.14 | 58.6 | 75.8 | > 100 | 46.7 | 70.6 | inhibition of growth at 10 µM (CAKI-1): 22.9%; inhibition of growth at 10 µM (OVCAR-8): 53.7%
